From ChEMBL document CHEMBL1158900, “Synthesis and antimitotic/cytotoxic activity of hemiasterlin analogues” (J Nat Prod, 2003) come the findings set out here.

Test [1] relates to MCF7. Kind of test: Cytotoxicity activity against human MCF7 cells expressing p53 mutant by MTT assay. In kind it is functional, cell-based. Summed up:
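Human mammary carcinoma MCF-7 cells carrying a dominant-negative mutant p53 tumour suppressor gene (MCF-7 mup53). Cytotoxicity was read out by MTT assay, and the value reported is the IC50 in nM.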
Background: Tetrazolium dyes change colour on reduction, which living cells bring about.

Test [2] deals with MCF7. Kind of test: Antimitotic activity against human MCF7 cells expressing p53 mutant.

`CCOC(=O)/C(C)=C/[C@H](C(C)C)N(C)C(=O)[C@@H](NC(=O)[C@@H](NC)C(C)(C)c1ccccc1)C(C)(C)C`: the IC50 (as a rule, the concentration that gives 50% inhibition) in the test with MCF7 [1] came to 7 nM; in the test on MCF7 [2], 1 nM.

`CN[C@@H](Cc1ccccc1)C(=O)N[C@H](C(=O)N(C)[C@H](/C=C(\C)C(=O)O)C(C)C)C(C)(C)C`: the concentration for half-maximal inhibition (IC50) in the test on MCF7 [1] is 4000 nM; in the test with MCF7 [2] it was 5000 nM.

Turning to `CN[C@H](C(=O)N[C@H](C(=O)N[C@H](/C=C(\C)C(=O)O)C(C)C)C(C)(C)C)C(C)(C)c1ccccc1`, the values for the IC50 in the test on MCF7 [1] and in the test with MCF7 [2] were 15 nM and 20 nM, respectively.

As for `CN[C@H](C(=O)N[C@H](C(=O)N(C)[C@H](/C=C(\C)C(=O)O)C(C)C)C(C)(C)C)C(C)(C)C`, the IC50 in the test with MCF7 [1] and in the test with MCF7 [2] was 6 nM in each case.

With `CN[C@H](C(=O)N[C@H](C(=O)N[C@H](/C=C(\C)C(=O)O)C(C)C)C(C)(C)C)C(C)(C)c1cn(C)c2ccccc12`, the IC50 was 0.25 nM in the test on MCF7 [1] and 0.15 nM in the test with MCF7 [2].

As to `CN[C@H](C(=O)N[C@H](C(=O)N(C)[C@H](C)/C=C(\C)C(=O)O)C(C)(C)C)C(C)(C)c1cn(C)c2ccccc12`, the IC50 with MCF7 [1] came to 40 nM; in the test with MCF7 [2], 200 nM.

For `CN[C@H](C(=O)N[C@H](C(=O)N(C)[C@H](/C=C(\C)C(=O)OC)C(C)C)C(C)(C)C)C(C)(C)c1ccccc1`, the results for the IC50 in the test with MCF7 [1] and in the test on MCF7 [2] were 3 nM and 2 nM, respectively.

As for `CN[C@H](C(=O)N[C@H](C(=O)N(C)[C@H](/C=C(\C)C(=O)O)C(C)C)C(C)(C)C)C(C)C`, the results for the IC50 in the test with MCF7 [1] and with MCF7 [2] were 150 nM and 120 nM, respectively.

In the case of `CN[C@H](C(=O)N[C@H](C(=O)N[C@H](/C=C(\C)C(=O)O)C(C)C)C(C)(C)C)C(C)(C)C`, the values for the 50% inhibitory concentration (IC50) in the test with MCF7 [1] and in the test on MCF7 [2] were 1600 nM and over 10000 nM, respectively.

Turning to `CN[C@@H](C(=O)N[C@H](C(=O)N(C)[C@H](/C=C(\C)C(=O)O)C(C)C)C(C)(C)C)C(C)(C)c1ccccc1`, the IC50 in the test on MCF7 [1] came out at 25 nM; with MCF7 [2], 10 nM.

As for `CN[C@H](C(=O)N[C@H](C(=O)N(C)C/C=C(\C)C(=O)O)C(C)(C)C)C(C)(C)c1cn(C)c2ccccc12`, the IC50 in the test on MCF7 [1] and in the test on MCF7 [2] was over 10000 nM throughout.

`CN[C@H](C(=O)N[C@H](C(=O)N(C)[C@H](CC(C)C(=O)O)C(C)C)C(C)(C)C)C(C)(C)c1cn(C)c2ccccc12` (stereo not given in full) had an IC50 in the test with MCF7 [2] of 2.5 nM.

`CN[C@H](C(=O)N[C@H](C(=O)N(C)CCCC(=O)O)C(C)(C)C)C(C)(C)c1cn(C)c2ccccc12`: the IC50 with MCF7 [1] and in the test with MCF7 [2] was over 1000 nM in each case.

For the compound `C/C(=C\[C@H](C(C)C)N(C)C(=O)[C@@H](NC(=O)[C@@H](N)Cc1c[nH]c2ccccc12)C(C)(C)C)C(=O)O`, the half-maximal inhibitory concentration (IC50) with MCF7 [1] turned out to be 40 nM; with MCF7 [2], 20 nM.

As for `CN[C@H](C(=O)N[C@H](C(=O)N(C)[C@H](/C=C(\C)C(=O)O)C(C)C)C(C)C)C(C)(C)c1cn(C)c2ccccc12`, the results for the IC50 in the test on MCF7 [1] and with MCF7 [2] were 0.8 nM and 0.5 nM, respectively.

Consider `CC[C@H](NC(=O)[C@@H](NC)C(C)(C)c1cn(C)c2ccccc12)C(=O)N(C)[C@H](/C=C(\C)C(=O)O)C(C)C`, for which the IC50 was determined as 0.8 nM in the test on MCF7 [1] and 0.5 nM with MCF7 [2].

`C/C(=C\[C@H](C(C)C)N(C)C(=O)[C@@H](NC(=O)[C@@H](N)C(C)(C)c1cn(C)c2ccccc12)C(C)(C)C)C(=O)O`: the IC50 in the test on MCF7 [1] came to 50 nM; with MCF7 [2], 30 nM.

For the compound `CN[C@@H](Cc1cn(C)c2ccccc12)C(=O)N[C@H](C(=O)N(C)C/C=C(\C)C(=O)O)C(C)(C)C`, the IC50 in the test with MCF7 [1] and in the test with MCF7 [2] was over 10000 nM in each case.

Take `C/C(=C\[C@H](C(C)C)N(C)C(=O)[C@@H](NC(=O)C(C)(C)C)C(C)(C)C)C(=O)O`: the IC50 with MCF7 [1] and with MCF7 [2] was over 10000 nM each time.

In the case of `CN[C@H](C(=O)N[C@H](C(=O)N(C)[C@@H](/C=C(\C)C(=O)O)C(C)C)C(C)(C)C)C(C)(C)c1cn(C)c2ccccc12`, the 50% inhibitory concentration (IC50) in the test on MCF7 [1] amounted to 30 nM; with MCF7 [2], 10 nM.

With `CN[C@H](C(=O)N[C@H](C(=O)N(C)[C@@H](C)/C=C(\C)C(=O)O)C(C)(C)C)C(C)(C)c1cn(C)c2ccccc12`, the IC50 in the test with MCF7 [1] and with MCF7 [2] was 4 nM in each case.

Turning to `CN[C@@H](Cc1cn(C)c2ccccc12)C(=O)N[C@H](C(=O)N(C)[C@H](/C=C(\C)C(=O)O)C(C)C)C(C)(C)C`, the IC50 with MCF7 [1] stood at 60 nM; in the test on MCF7 [2], 300 nM.

Regarding `CC(=O)N(C)[C@H](C(=O)N[C@H](C(=O)N(C)[C@H](/C=C(\C)C(=O)O)C(C)C)C(C)(C)C)C(C)(C)c1cn(C)c2ccccc12`, the IC50 in the test on MCF7 [1] and with MCF7 [2] was 300 nM in each case.

As for `CN[C@@H](Cc1cn(C)c2ccccc12)C(=O)N[C@H](C(=O)N(C)C(C)/C=C(\C)C(=O)O)C(C)(C)C` (stereo not given in full), the IC50 in the test with MCF7 [1] came to 2500 nM; in the test on MCF7 [2], 1100 nM.

Turning to `C/C(=C\[C@H](C(C)C)N(C)C(=O)[C@@H](NC(=O)[C@H](C(C)(C)c1cn(C)c2ccccc12)[N+](C)(C)C)C(C)(C)C)C(=O)O`, the IC50 in the test with MCF7 [1] and with MCF7 [2] was over 1000 nM each time.

Turning to `CN[C@H](C(=O)N[C@H](C(=O)N(C)[C@H](/C=C(\C)C(=O)N[C@@H](CCCNC(=N)N)C(=O)O)C(C)C)C(C)(C)C)C(C)(C)c1cn(C)c2ccccc12` [CRIAMIDES A], in the test on MCF7 [1], the IC50 amounted to 1000 nM.

On to `CN[C@H](C(=O)N[C@H](C(=O)N(C)[C@H](/C=C(\C)C(=O)OC)C(C)C)C(C)(C)C)C(C)(C)c1cn(C)c2ccccc12` [HEMIASTERLIN METHYL ESTER], for which the IC50 with MCF7 [1] and in the test with MCF7 [2] was 0.5 nM throughout.

For `CN[C@H](C(=O)N[C@H](C(=O)N(C)[C@H](/C=C(\C)C(=O)O)C(C)C)C(C)(C)C)C(C)(C)c1c[nH]c2ccccc12` [HEMIASTERLINS A], the IC50 in the test on MCF7 [1] and in the test on MCF7 [2] was 2 nM throughout.

Consider `CN[C@H](C(=O)N[C@H](C(=O)N(C)[C@H](/C=C(\C)C(=O)O)C(C)C)C(C)C)C(C)(C)c1c[nH]c2ccccc12` [HEMIASTERLINS B], for which the values for the IC50 in the test with MCF7 [1] and in the test with MCF7 [2] were 7 nM and 200 nM, respectively.

`CN[C@H](C(=O)N[C@H](C(=O)N(C)[C@H](/C=C(\C)C(=O)O)C(C)C)C(C)(C)C)C(C)(C)c1cn(C)c2ccccc12` [HEMIASTERLIN]: the IC50 in the test on MCF7 [1] and in the test with MCF7 [2] was 0.3 nM throughout.

As for `CN[C@H](C(=O)N[C@H](C(=O)N(C)[C@H](/C=C(\C)C(=O)O)C(C)C)C(C)(C)C)C(C)(C)c1ccccc1` [TALTOBULIN], the IC50 was determined as 0.08 nM in the test on MCF7 [1] and 0.09 nM in the test with MCF7 [2].
